Compound activity (PubChem BioAssay)
Hep lipid drop: modulators of hepatic lipid droplet formation; inhibition, % at 6.5 µM; 240,000 tested, 0.4% active; AML12 mouse hepatocytes, oleate lipid droplets, BODIPY imaging;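 active = lipid droplet intensity inhibited by at least 50%, with more than 500 cells counted; inconclusive = wells with under 300 cells, treated as cytotoxic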
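material = mouse AML12 hepatocyte cell line, fixed after treatment | also added = 100 µM oleic acid challenge | doses = compound at 6.5 µM only | schedule = overnight exposure | technique = Image-based BODIPY and DAPI two-channel analysis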
STK33 inh: inhibitors of human STK33 kinase | 320,000 tested, 0.073% active | Q9BYT3 | inhibition, % at 10 µM | purified STK33, MBP phosphorylation, ADP-Glo luminescence;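 active = inhibition at or above 25%, using the most active replicate where run in duplicate; inactive = inhibition below 25%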
GSK3B inh: human GSK3beta kinase inhibition. P49841. GST-GSK3beta kinase, ADP-Glo luminescence, 60 min; active compounds read low. activity score (negative = inhibition), % at 10 µM. 300,000 tested, 0.038% active. AID 2097;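 active = more than half of replicate wells score below -50%, meaning over 50% inhibition versus plate controls; inconclusive = some replicates but at most half score below -50%; inactive = no replicate scores below -50%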;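 note: 0% = median DMSO wells and -100% = median GW8510 positive control wells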
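Test system: GST-fused GSK3beta enzyme, cell-free | Quantity: 1.6 ng GST-GSK3beta enzyme per well | Reagent: 25 µM ATP with peptide substrate | Schedule: 60 min enzyme reaction, room temperature | Signal: Luminescent ADP-Glo measurement of ADP formed | Read-out basis: Score relative to plate controls | Control set: DMSO and 20 µM GW8510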
GSK3A inh: inhibitors of human GSK-3 alpha kinase | inhibition, % at 10 µM | 320,000 tested, 0.1% active | ADP-Glo luminescence, 60 min;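 active = more than half of replicates show inhibition above 20%; inconclusive = some but at most half of replicates above 20% inhibition; inactive = no replicate shows inhibition above 20%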;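 note: GST-tagged GSK-3 alpha with peptide substrate and 25 µM ATP; 0% = DMSO neutral wells and 100% = GW8510 positive control wells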
Target sequence (P49840 whole entry, looked up): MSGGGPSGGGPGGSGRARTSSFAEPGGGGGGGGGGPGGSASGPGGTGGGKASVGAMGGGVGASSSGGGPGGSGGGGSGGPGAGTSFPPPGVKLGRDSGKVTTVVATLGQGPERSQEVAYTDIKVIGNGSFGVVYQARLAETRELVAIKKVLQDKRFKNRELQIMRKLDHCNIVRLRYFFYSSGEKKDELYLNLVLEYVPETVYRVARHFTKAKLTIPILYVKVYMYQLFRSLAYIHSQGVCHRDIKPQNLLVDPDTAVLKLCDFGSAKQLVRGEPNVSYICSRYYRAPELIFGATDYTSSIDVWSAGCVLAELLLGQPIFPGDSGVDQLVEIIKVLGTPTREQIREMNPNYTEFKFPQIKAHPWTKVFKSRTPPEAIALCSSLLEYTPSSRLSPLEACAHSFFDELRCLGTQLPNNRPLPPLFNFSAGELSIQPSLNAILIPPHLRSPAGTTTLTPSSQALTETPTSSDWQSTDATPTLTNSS
HSV augment: HSV replication enhancement. HSV replication augmentation in cells, fold increase. maximum fold increase. 220,000 tested, 0.005% active; in the data active = maximum fold increase above about 1.5; inconclusive = no clear call, values can overlap the other calls; tested in PC3 cells
Rce1 inh: inhibitors of yeast Ras-converting enzyme; 290,000 tested, 0.27% active; Q03530; AID 2563; yeast membranes, quenched prenylated peptide cleavage fluorescence; calls only;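 active = fall in fluorescence gain of 50% or more versus controls, with final raw signal at or below 3038400; inconclusive = same 50% fall but final raw signal above 3038400; inactive = fall in fluorescence gain under 50%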;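 note: plate controls were neutral control wells for no effect and wells lacking membranes for full effect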
An asterisk follows results filed as active; i = inactive; ? = inconclusive; · = not tested or not shown; + = active, no number. The list is not random: actives were taken first. Their share in the collection is about 0.7%.

SMILES	Hep lipid drop	STK33 inh	GSK3B inh	GSK3A inh	HSV augment	Rce1 inh
COc1ccc(Cn2c(N)c(S(=O)(=O)c3cccs3)c3nc4ccccc4nc32)cc1	·	-2.6	1.4	0.7	i	+
COc1ccc(Nc2nc(N3CCCC3)c3ccccc3n2)cc1	-10.9	3.0	-4.1	1.8	i	i
CC(=O)OC1=C(O)C(=O)c2ccccc2C1=O	·	0.4	2.0	1.9	i	+
CCOc1ccc(S(=O)(=O)N2CCCCC2)cc1NS(=O)(=O)c1cccs1	·	-0.2	·	-1.0	·	·
CC(=O)Nc1cccc(-c2cnc(N)c(C(=O)c3cccnc3)n2)c1	·	12.8	·	88.5*	·	·
CCOc1ccc(-c2nc(CCl)cs2)cc1OC	-14.7	0.5	-1.1	-2.3	i	+
CC1CCC(NC(=O)c2cc(S(=O)(=O)N3CCCCC3)ccc2N2CCOCC2)CC1 (stereo unspecified)	·	-0.5	·	-4.8	·	·
CCO[C@@H]1OC(C(=O)N2CCN(Cc3ccccc3)CC2)=C[C@H](c2ccccc2)[C@H]1CCCO	-29.5	-1.3	3.0	0.6	i	+
Cc1cc(O)c(C=O)c2c1C(=O)Oc1c(CO)c(O)c3c(c1O2)C(O)OC3=O (stereo unspecified)	7.4	56.6*	·	6.1	i	·
COCCCNc1nc(N)c([N+](=O)[O-])c(Nc2ccccc2OC)n1	6.6	-0.1	-47.7	74.0*	i	i
CCCCn1nc(NC(=O)CC)c2cc3cc(OC)ccc3nc21	-16.1	-0.4	-0.9	16.0	·	i
Cc1cc(F)ccc1S(=O)(=O)N(CC(=O)N1CCOCC1)CC(=O)N1CCOCC1	·	-2.2	·	-0.2	·	·
CCOC(=O)CC(=O)CSc1ccc2nnc(-c3ccc(F)cc3)n2n1	·	-1.3	-29.0	25.5	i	i
c1ccc2c(CSc3nnc(-c4ccncc4)o3)cccc2c1	·	-1.1	-25.7	32.9	i	i
O=C(Nc1cc(Cl)cc(Cl)c1)c1coc(=O)c(Br)c1	-3.5	-0.2	8.1	1.9	i	+
O=C(CSCc1nc2c(nnn2Cc2ccc(F)cc2)c(=O)[nH]1)Nc1cccc(C(F)(F)F)c1	-33.8	-0.7	1.2	-8.4	i	i
CC(=O)Nc1ccc(S(=O)(=O)NCc2nc(-c3ccc(C)cc3)no2)cc1	-5.6	-1.2	-1.6	-6.2	·	i
Oc1ccc(N2CCN(C(=S)NCCc3ccccc3)CC2)cc1	·	0.3	-26.4	·	i	i
C=CCOc1ccc(-c2n[nH]c(=S)o2)cc1	-10.2	-2.3	-0.2	11.2	i	+
CCCCNC(=O)C(CC)Sc1nc2sc(C(=O)OC)c(C)c2c(=O)n1N (stereo unspecified)	·	0.1	1.8	-0.7	i	+
Nc1nonc1-n1nnc(C(=O)N/N=C/c2ccccc2F)c1-c1cccs1	-6.7	2.3	-0.1	64.0*	·	i
CN(C)c1ccc(/C=N/NC(=O)CNC(=O)c2ccco2)cc1	-3.6	1.4	2.2	-1.7	i	+
COCC(=O)Nc1cc(C)cn(Cc2ccccc2Cl)c1=O	7.3	0.0	-2.2	-2.4	·	i
Cc1c(Cc2ccccc2)c(=O)oc2c(C)c(OCC(=O)N3CCC(C(=O)O)CC3)ccc12	·	-1.0	3.4	1.0	·	+
NC(=S)N=Nc1c(O)n(Cc2ccc(Br)cc2)c2ccccc12	0.8	-0.5	-0.9	-3.0	i	i
SMILES	Hep lipid drop	STK33 inh	GSK3B inh	GSK3A inh	HSV augment	Rce1 inh
C=CCn1c(SCC(=O)Nc2cccc(S(N)(=O)=O)c2)nc2sc(C)c(C)c2c1=O	·	4.1	·	-1.1	·	·
Cc1[nH]n(-c2ccccc2)c(=O)c1N=Nc1ccccc1	53.6*	-3.9	-2.5	2.5	i	i
O=C(c1cnc2n(c1=O)CCS2)N1CCN(C(c2ccccc2)c2ccc(Cl)cc2)CC1 (stereo unspecified)	·	-0.2	-0.8	-0.3	i	+
O=C(N/N=C/c1ccc(O)c(O)c1)N/N=C/c1ccc(O)c(O)c1	13.3	23.9	-39.8	53.9*	·	i
COc1cccc(/C=C/C(=C2/C(=O)N(c3ccccc3)N=C2C)c2ccc(C)cc2)c1OC	74.4*	-2.1	1.9	-0.6	i	i
CN(c1ncnc(N)c1[N+](=O)[O-])C1CCS(=O)(=O)C1 (stereo unspecified)	-8.4	-0.9	-37.1	55.4*	i	i
Cc1ccc(Cn2c(N)c(S(=O)(=O)c3cccs3)c3nc4ccccc4nc32)cc1	·	0.9	-4.7	2.3	i	i
CCOc1cc(CNC2CCCC2)cc(Cl)c1OCc1ccccc1	·	-1.2	-3.2	4.0	i	i
Cc1ccc(C(=O)N2N=C(c3ccccc3O)CC2c2ccccc2)cc1 (stereo unspecified)	3.2	-0.9	-3.5	-0.6	·	+
CCOC(=O)C1CCCN(S(=O)(=O)c2cc3[nH]c(=O)c(=O)[nH]c3cc2C)C1 (stereo unspecified)	-5.7	-0.4	-0.7	-2.3	·	+
COc1ccc(-c2nc(CC(=O)O)cs2)cc1OC	11.7	0.2	1.9	-1.3	i	+
COc1ccc(-c2onc3ccc(Br)cc23)cc1	-3.0	1.3	1.9	-2.0	i	i
C(=N\Nc1nc(Nc2ccccc2)nc(N2CCOCC2)n1)/c1c[nH]c2ccccc12	·	0.1	0.3	-1.7	i	i
COc1cc2c(cc1OC)C(CCc1ccccc1)=NCC2	7.4	-1.5	-1.8	1.6	i	+
CC1=NN(c2ccccc2)C(=O)/C1=C\c1ccc(Br)s1	-7.1	-1.6	2.6	-4.1	i	+
CCCCCCN1C=CC(=C2C(=O)c3ccccc3C2=O)C=C1	-4.0	-0.6	-5.0	-3.2	i	i
CC(C)c1ccc(OCC(=O)Nc2ccc(S(=O)(=O)Nc3ccccn3)cc2)cc1	3.3	-0.7	-0.4	-2.9	·	i
CCOc1ccc(CCNC(=O)Cc2ccc(NC3=NC4CS(=O)(=O)CC4S3)cc2)cc1OCC (stereo unspecified)	8.1	-0.1	2.2	-0.5	·	i
CCOC(=O)c1cc(C)[nH]c(=O)c1C#N	3.8	3.7	-0.6	5.5	i	+
C/C(O)=C/c1nc2ccccc2[nH]c1=O	-1.9	-0.9	1.1	-0.7	i	i
COCCCNc1nc(N)c([N+](=O)[O-])c(NCC2CCCO2)n1 (stereo unspecified)	4.8	1.2	-0.1	81.1*	i	i
COc1ccc(-n2nc(C(=O)NCC(=O)N(C)Cc3ccccc3)c3ccccc3c2=O)cc1	-2.8	0.2	2.7	-1.5	·	+
